{
  "source": "paper PMC2174336",
  "about": "(The Journal of Cell Biology, 2001)",
  "key": {"[1]": {"tested_on": "αMβ2 integrin", "assay": "LLG-C4-GST binding to immunocaptured αMβ2 integrin", "conditions": "integrin immunocaptured with MEM170 or OKM1", "in_short": "(§1)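 Integrins from buffy-coat lysate in 1% octylglucoside/1 mM MnCl2/TBS were captured for 2 h at 4°C on wells coated with subunit antibodies (MEM170, OKM1 or 2E7), then washed five times. Peptide–GST fusion or GST (10 μg/ml; 2 μg/well per legend) bound 1 h in 25 mM octylglucoside/TBS/1 mM MnCl2, ± EDTA. Detection by Eu3+-chelate-labelled anti-GST antibody fluorescence. Repeated three times.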"}, "[2]": {"tested_on": "β2 integrin", "assay": "LLG-C4-GST binding to integrin immunocaptured with β2 subunit antibody 2E7", "conditions": "β2 subunit antibody 2E7 used for immunocapture", "in_short": "as §1"}, "[3]": {"tested_on": "αM subunit I domain", "assay": "LLG-C4-GST binding to purified αM subunit I domain", "conditions": "LLG-C4-GST 10 μg/ml; for inhibition of LLG-C4-GST binding to the I domain: peptide 100 μM, triplicate wells", "in_short": "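The αM I domain was expressed as a GST fusion in E. coli, purified on glutathione beads and released by thrombin cleavage; it was then coated on wells. Peptide–GST fusion or GST at the indicated concentrations (10 μg/ml in methods) was incubated 1 h in 25 mM octylglucoside/TBS/1 mM MnCl2. Bound protein was detected with Eu3+-labelled anti-GST antibodies. Triplicate wells, three experiments.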"}, "[4]": {"tested_on": "THP-1 cells", "assay": "Inhibition of THP-1 cell adhesion to LLG-C4-GST or LLG-C4 substratum", "assay_type": "cell-based", "in_short": "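THP-1 cells were mixed in suspension with test peptides at the indicated final concentrations, or with 2.5 mM EDTA. They were then incubated 60 min in wells coated with peptide–GST fusion. Unbound cells were removed by PBS washing and bound cells quantitated by phosphatase assay. Mean of triplicate wells; repeated in two further experiments.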"}, "[5]": {"tested_on": "αXβ2 integrin–transfected L cells", "assay": "Binding of αXβ2 integrin-transfected L cells to LLG-C4-GST", "assay_type": "cell-based, mouse", "conditions": "three experiments in triplicate wells", "in_short": "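αXβ2-transfected mouse L cells were incubated in wells coated with peptide–GST fusion or GST (2 μg/well, BSA-blocked), 60 min at 37°C, 10^5 cells/well. The β2-blocking antibody 7E4 or EDTA served as competitors. After PBS washing, bound cells were read by phosphatase assay and given as percentage adhesion. Triplicate wells; three experiments.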"}, "[6]": {"tested_on": "T cells", "assay": "T cell binding to TNF-α-stimulated Eahy926 endothelial cell monolayer", "assay_type": "cell-based", "conditions": "peptide 50 μM; 45 min; phosphatase assay; triplicate wells", "in_short": "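Eahy926 endothelial cells were seeded at 5×10^4/well, grown 3 d, then stimulated 16 h with TNF-α (10 ng/ml). Blood T cells were isolated by Ficoll-Hypaque and nylon wool. T cells (1.5×10^5/well) were bound 30 min at 4°C then 15 min at 37°C, with test or control peptide at 50 μM. Unbound cells were removed by immersing the plate in PBS. Phosphatase assay; triplicate wells.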"}, "[7]": {"tested_on": "THP-1 cells", "assay": "THP-1 adhesion to A2 domain-deleted von Willebrand factor", "assay_type": "cell-based", "conditions": "phosphatase assay; triplicate wells", "in_short": "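Wild-type or A2-domain-deleted recombinant von Willebrand factor was captured on wells coated with anti-von Willebrand factor antibody D′-D3. THP-1 cells were incubated with competitor peptides at the stated concentrations. Bound cells were read by phosphatase assay, expressed relative to wild-type von Willebrand factor binding (100%). Triplicate wells; similar in two further experiments.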"}, "[8]": {"tested_on": "THP-1 cells", "assay": "THP-1 cell adhesion to von Willebrand factor", "assay_type": "cell-based", "conditions": "data not shown", "in_short": "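THP-1 cells were incubated 60 min at 37°C in wells coated with von Willebrand factor or fibronectin (2 μg per well, BSA-blocked), with test peptides at the indicated concentrations. Unbound cells were washed off with PBS and bound cells read by phosphatase assay. Triplicate wells.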"}, "[9]": {"tested_on": "THP-1 cells", "assay": "THP-1 cell adhesion to immobilized peptides or GST fusion proteins", "assay_type": "cell-based", "conditions": "60 min; for THP-1 cell binding to substance coated on microtiter wells: phorbol ester–activated THP-1 cells, phosphatase assay", "in_short": "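Proteins or synthetic peptides coated at 2 μg per well in TBS unless indicated; polymerised peptide made with 0.25% final glutaraldehyde. Wells blocked with 5% BSA and washed with PBS. Cells were preactivated for 30 min at room temperature in serum-free medium with 50 nM phorbol dibutyrate or 200 μM activating peptide. Then 10^5 cells/well were incubated 60 min at 37°C. Bound cells were read by cellular phosphatase assay.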"}, "[10]": {"tested_on": "Jurkat cells", "assay": "Jurkat cell adhesion to ICAM-1-Fc", "assay_type": "cell-based"}, "[11]": {"tested_on": "THP-1 cells", "assay": "THP-1 cell migration on fibrinogen-coated Transwell filters", "assay_type": "cell-based", "conditions": "200 μM; 8-μm Transwell; 10% serum; 18 h; n = 6", "in_short": "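Both faces of 8-μm-pore Transwell filters were coated with fibrinogen or peptide–GST fusion (40 μg/ml; GST control) and blocked with 5% BSA. THP-1 cells (5×10^4) were placed in the upper chamber in 10% serum medium, ± test peptides at 200 μM; the lower chamber held the same medium. After 18 h at 37°C, filters were methanol-fixed and stained with 0.1% toluidine blue. Cells on the lower surface were counted microscopically.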"}, "[12]": {"tested_on": "αMβ2 integrin", "assay": "Phage binding to purified αMβ2 integrin", "conditions": "phage-displayed peptide; data not shown"}, "[13]": {"target": "β2 integrins of THP-1 cells (adhesion to LLG-C4 substrata)"}, "[14]": {"target": "β2 integrins of THP-1 cells (adhesion to LLG-C4 substrata)", "remark": "listed apart in the source"}},
  "note": "Bridges are numbered along the chain shown (N, C = ends). Where no end group is shown, it is not given here.",
  "data": [
    {"molecule": "O=C(O)CN(CCN(CC(=O)O)CC(=O)O)CC(=O)O", "note": "[EDTA]", "values": [
      {"measurement": "effect of EDTA on LLG-C4-GST binding to αMβ2 integrin", "setting": "[1]", "result": "inhibited the binding"},
      {"measurement": "effect of EDTA on LLG-C4-GST binding to integrin captured with 2E7", "setting": "[2]", "result": "only partially inhibited"},
      {"measurement": "effect of EDTA on LLG-C4-GST binding to the I domain", "setting": "[3]; EDTA 2.5 mM", "result": "blocked the binding"},
      {"measurement": "effect of EDTA on THP-1 binding to LLG-C4-GST", "setting": "[4]; EDTA 2.5 mM, phorbol ester–activated cells", "result": "abolished the binding"},
      {"measurement": "binding of αXβ2-transfected L cells to LLG-C4-GST, effect of competitor", "setting": "[5]", "result": "inhibited"}
    ]},
    {"molecule": "ACDCRGDCFCG (also: bicyclic or more (positions not given here)) [RGD-4C]", "values": [
      {"measurement": "effect on T cell binding to TNF-α–stimulated endothelial cells", "setting": "[6]", "result": "no effect"},
      {"measurement": "effect on THP-1 adhesion to the A2-deleted von Willebrand factor", "setting": "[7]", "result": "blocked"}
    ]},
    {"molecule": "CAAGC (disulfide)", "values": [
      {"measurement": "competition of THP-1 cell adhesion on LLG-C4-GST (in words)", "setting": "[4]; LLG-C4-GST substratum", "result": "only a weak competitor"}
    ]},
    {"molecule": "CLLGC (disulfide)", "values": [
      {"measurement": "concentrations at which THP-1 cell adhesion on LLG-C4-GST was readily inhibited", "setting": "[4]; LLG-C4-GST substratum, phosphatase assay", "result": "≥ 1", "unit": "mM"},
      {"measurement": "inhibition of THP-1 binding to von Willebrand factor at 500 μM", "setting": "[8]", "result": "inhibited"}
    ]},
    {"molecule": "CPCFLLGCC (also: bicyclic or more (positions not given here)) [C(1-9;3-8)]", "values": [
      {"measurement": "THP-1 cell binding to peptide cross-linked with glutaraldehyde", "setting": "[9]; peptide coated in presence of glutaraldehyde, 10^5 cells per well", "result": "inactive even after the cross-linking"},
      {"measurement": "THP-1 cell binding to substance coated on microtiter wells", "setting": "[9]", "result": "failed to bind"},
      {"measurement": "fold less active than C(1-8;3-9), THP-1 cell adhesion on LLG-C4-GST", "setting": "[4]; relative to C(1-8;3-9)", "result": 20, "unit": "fold"},
      {"measurement": "inhibition of Jurkat cell adhesion to ICAM-1-Fc (in words)", "setting": "[10]", "result": "severalfold less active and had hardly any effect"},
      {"measurement": "effect on THP-1 cell migration on fibrinogen", "setting": "[11]", "result": "inhibited only partially"}
    ]},
    {"molecule": "CPCFLLGCC (also: bicyclic or more (positions not given here)) [LLG-C4]", "values": [
      {"measurement": "affinity to αMβ2 in phage-binding experiments in comparison to the other clones", "setting": "[12]", "result": "higher affinity"},
      {"measurement": "THP-1 cell binding to substance coated on microtiter wells", "setting": "[9]", "result": "bound strongly"}
    ]},
    {"molecule": "CPCFLLGCC [LLG-C4 (1)]", "values": [
      {"measurement": "inhibition of LLG-C4-GST binding to the I domain", "setting": "[3]", "result": "blocked"}
    ]},
    {"molecule": "CPCFLLGCC [LLG-C4 (2)]", "values": [
      {"measurement": "inhibition of LLG-C4-GST binding to the I domain", "setting": "[3]", "result": "did not inhibit"}
    ]},
    {"molecule": "CPCFLLGCC (disulfide 1-8, 3-9)", "note": "[C(1-8;3-9) peptide]", "values": [
      {"measurement": "IC50 of inhibition of THP-1 cell adhesion on LLG-C4-GST (blocks m22 with m1)", "setting": "[13]", "result": 20, "unit": "µM"}
    ]},
    {"molecule": "CLLGC (also: cyclic, type of ring not given here)", "note": "[CLLGC peptide]", "values": [
      {"measurement": "inhibition of THP-1 cell adhesion on LLG-C4-GST (blocks m22 with m1)", "setting": "[14]", "result": "> 1", "unit": "mM"}
    ]}
  ]
}
